From ChEMBL document CHEMBL1125209, “Boc-CCK-4 derivatives containing side-chain ureas as potent and selective CCK-a receptor agonists” (J Med Chem, 1991)
*1 amine or outer side, *2 acyl side, *3 side chain or, on linkers, in order; H or OH if unused. Where a SMILES comes first, the peptide text is derived from it. Side-chain parts run from the residue outwards. The star is where a group is joined. 3Abz = Nc1cccc(C(=O)O)c1; X4 = CC(=O)c1cccc(N*)c1; Boc = CC(C)(C)OC(=O)*; X7 = Clc1cccc(N*)c1Cl; CO = O=C([*:1])[*:2]; NHPh = c1ccc(N*)cc1

What was measured:
Cavia porcellus [1] = species on record: Cavia porcellus; test: The compound was tested for effective concentration for amylase release in guinea pig pancreatic Acini; format: functional
Procedure, shortened: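 Amylase release from guinea pig pancreatic acini. […] Each determination was run in duplicate with <5% sample variability. Means ±SE are given where there were three or more determinations.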

[2] = Selectivity ratio of IC50 measured in guinea pig cortex to that of IC50 for guinea pig pancreas; conditions: Cavia porcellus
[3] = molecular target: T1, Cholecystokinin receptor type A (Cavia porcellus, UniProt Q63931); test: Binding affinity towards cholecystokinin type A receptor in guinea pig pancreas by using [125I]BH-CCK-8 as radioligand; format: tissue-based
T1 sequence (Q63931 whole entry): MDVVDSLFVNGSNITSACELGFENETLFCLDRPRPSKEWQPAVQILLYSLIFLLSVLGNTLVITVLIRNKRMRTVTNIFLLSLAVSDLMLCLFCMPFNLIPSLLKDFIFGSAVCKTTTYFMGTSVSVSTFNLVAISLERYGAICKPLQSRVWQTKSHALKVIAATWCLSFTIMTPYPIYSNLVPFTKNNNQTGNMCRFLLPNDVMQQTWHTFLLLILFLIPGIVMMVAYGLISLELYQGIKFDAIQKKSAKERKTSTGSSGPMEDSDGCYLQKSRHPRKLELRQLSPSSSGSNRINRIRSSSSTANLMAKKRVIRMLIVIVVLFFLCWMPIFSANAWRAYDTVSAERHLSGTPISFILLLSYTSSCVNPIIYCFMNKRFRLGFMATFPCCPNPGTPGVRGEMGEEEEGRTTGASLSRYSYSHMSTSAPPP
Procedure, shortened: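 Radioligand displacement of [125I]Bolton-Hunter CCK-8, guinea pig pancreas (CCK-A) or cortex (CCK-B) membranes. […] Each determination was run in duplicate with <5% sample variability. Means ±SE are given where there were three or more determinations.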

Cavia porcellus [4] = species on record: Cavia porcellus; test: Percentage response in phosphoinositide hydrolysis relative to maximal response elicited by CCK-8 in guinea pig pancreatic acini; format: functional
Procedure, shortened: (§1)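 Guinea pig pancreatic acini, phosphoinositide hydrolysis. […] Efficacy is expressed as % of the maximal response elicited by CCK-8. Each determination was run in duplicate with <5% sample variability. Means ±SE are given for three or more determinations.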

Cavia porcellus [5] = species on record: Cavia porcellus; test: Effective concentration for hydrolysis of phosphoinositide in guinea pig pancreatic Acini; format: functional; procedure, shortened: as §1
[6] = molecular target: Gastrin/cholecystokinin type B receptor (Cavia porcellus); test: Binding affinity towards cholecystokinin type B receptor in guinea pig cortex by using [125I]BH-CCK-8 as radioligand

EC50 (Cavia porcellus [1]) [nM]	Selectivity [2]	IC50 [3] [nM]	EC50 (Cavia porcellus [5]) [nM]	IC50 [6] [nM]	Compound	Max response (Cavia porcellus [4]) [%]
2.7	54	26			COC(=O)c1cccc(NC(=O)NCCCC[C@H](NC(=O)[C@H](Cc2c[nH]c3ccccc23)NC(=O)OC(C)(C)C)C(=O)N[C@@H](CC(=O)O)C(=O)N[C@@H](Cc2ccccc2)C(N)=O)c1 (Boc-WK([CO-3Abz-OMe])DF-NH2)	88
	42		53	1100	CC(C)(C)OC(=O)N[C@@H](Cc1c[nH]c2ccccc12)C(=O)N[C@@H](CCCCNC(=O)Nc1ccccc1)C(=O)N[C@@H](CC(=O)O)C(=O)N[C@@H](Cc1ccccc1)C(N)=O (Boc-WK([CO-NHPh])DF-NH2)	96
5.2		19			CC(=O)c1cccc(NC(=O)NCCCC[C@H](NC(=O)[C@H](Cc2c[nH]c3ccccc23)NC(=O)OC(C)(C)C)C(=O)N[C@@H](CC(=O)O)C(=O)N[C@@H](Cc2ccccc2)C(N)=O)c1 (Boc-WK([CO-X4])DF-NH2)	95
	670	4.5			CC(C)(C)OC(=O)N[C@@H](Cc1c[nH]c2ccccc12)C(=O)N[C@@H](CCCCNC(=O)Nc1cccc(Cl)c1Cl)C(=O)N[C@@H](CC(=O)O)C(=O)N[C@@H](Cc1ccccc1)C(N)=O (Boc-WK([CO-X7])DF-NH2)	
